Assay outcomes deposited in PubChem BioAssay by several laboratories.
In the library only some 5.9% were active in any assay of this set; here they are far more common.
HUVEC prolif 384 = inhibitors of HUVEC proliferation, primary screen, cell-based, 384-well; viability, % at 10 µM (by protocol); 1.1% of 86,000 active; AID 648, 2007; CellTiter-Glo luminescence, 72 h; hits give low values;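 active = viability at or below 30%; inactive = viability above 30%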;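 note: 100% = median luminescence of DMSO-only cell control wells on each plate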
Lung fibro prol = antiproliferative effect on LL 47 fibroblasts – human, LL 47 cells, CellTiter-Glo luminescence, primary screen; 1.1% of 85,000 active; LL 47 human lung fibroblast viability, ATP luminescence; hits give low values; viability, % at 10 µM;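 active = viability at or below 50% in the single dose screen; inactive = viability above 50%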;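 note: compound exposure lasted 72 h before the ATP readout; 100% = median luminescence of untreated cell-only wells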
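Test system: LL 47 human lung fibroblasts / Incubation: 72 h compound exposure at 37 °C after overnight plating / Technique: luminescent ATP detection, CellTiter-Glo / Compound dosing: 0.1% DMSO in all compound wells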
H69AR inhibit = proliferation blockers of H69AR lung cancer cells, primary screen, cell-based, human, 86K library | H69AR lung tumor viability, ATP luminescence, 72 h; hits give low values | viability, % at 10 µM | 6% of 85,000 active | AID 598, 2007;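 active = viability at or below 40%; inactive = viability above 40%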;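 note: multidrug resistant small cell line overexpressing MRP-1 efflux transporter; 100% = mean luminescence of untreated control wells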
MT1-MMP txn act = MT1-MMP promoter reporter activation – cell-based, luciferase luminescence, primary screen | HT1080 MT1-MMP promoter luciferase reporter, overnight; hits give high values | activation factor at 10 µM | 0.16% of 86,000 active;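 active = activation factor of at least 2 for MT1-MMP transcription at 10 µM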
Jurkat tox 60K = cytotoxicity toward Jurkat T cells, primary screen, cytotoxicity control, cell-based, Jurkat E6.1, 60K MLSMR library; Jurkat E6.1 viability, ATP luminescence, 48 h; inhibition, % at 4 µM; 1.2% of 56,000 active; AID 463, 2006;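 active = inhibition above the mean inhibition of all tested compounds plus 3 SD, cut at about 28% in these data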
Pyk2 oligo antag = antagonists of Pyk2 self-association, primary screen, Q293 cells, FERM NanoBiT luminescence, HTS | z-score (the deposit names both 25 µM and 10 µM) | AID 1347419, 2020 | hits give low values | 0.83% of 99,000 active;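 active = Z-score of -3 or lower, scaled per plate to the spread of control and sample wells; inactive = z-score above -3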;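 note: negative z-score means lost luminescence so less FERM oligomerization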
Target sequence (Q14289 whole entry, looked up): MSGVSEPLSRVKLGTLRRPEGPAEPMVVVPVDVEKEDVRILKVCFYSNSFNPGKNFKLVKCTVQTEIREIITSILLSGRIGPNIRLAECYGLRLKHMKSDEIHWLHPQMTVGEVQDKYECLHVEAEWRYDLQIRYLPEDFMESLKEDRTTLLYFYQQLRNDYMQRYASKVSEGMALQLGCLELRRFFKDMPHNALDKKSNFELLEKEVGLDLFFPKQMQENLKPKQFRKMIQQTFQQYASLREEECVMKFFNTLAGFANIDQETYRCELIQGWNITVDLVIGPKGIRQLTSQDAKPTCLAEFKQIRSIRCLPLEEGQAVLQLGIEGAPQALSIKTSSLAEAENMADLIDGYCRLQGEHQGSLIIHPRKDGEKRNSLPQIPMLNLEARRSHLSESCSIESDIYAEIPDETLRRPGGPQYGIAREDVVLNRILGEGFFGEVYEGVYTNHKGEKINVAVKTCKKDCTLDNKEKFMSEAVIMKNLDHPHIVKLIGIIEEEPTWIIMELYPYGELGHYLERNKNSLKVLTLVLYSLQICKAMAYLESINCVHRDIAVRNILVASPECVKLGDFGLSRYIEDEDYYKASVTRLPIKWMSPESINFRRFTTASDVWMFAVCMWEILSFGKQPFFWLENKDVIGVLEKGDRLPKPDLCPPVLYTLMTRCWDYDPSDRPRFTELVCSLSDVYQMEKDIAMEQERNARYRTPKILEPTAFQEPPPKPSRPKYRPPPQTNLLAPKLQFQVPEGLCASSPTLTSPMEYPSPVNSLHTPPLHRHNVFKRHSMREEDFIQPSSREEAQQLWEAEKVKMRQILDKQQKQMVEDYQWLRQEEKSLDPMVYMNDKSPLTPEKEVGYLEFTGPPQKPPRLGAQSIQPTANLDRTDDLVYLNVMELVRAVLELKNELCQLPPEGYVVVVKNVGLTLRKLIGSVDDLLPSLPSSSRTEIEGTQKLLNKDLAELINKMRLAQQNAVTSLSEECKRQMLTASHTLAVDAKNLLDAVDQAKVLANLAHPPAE
* hit, by the source's call; . = no result given.

SMILES	HUVEC prolif 384	Lung fibro prol	H69AR inhibit	MT1-MMP txn act	Jurkat tox 60K	Pyk2 oligo antag
CC1(C)Cc2c(c(N3CCOCC3)nc3sc4c(=O)[nH]cnc4c23)CS1	65	93	43	1.2	.	0.5
COc1ccc(-c2oc(NC(=O)CCl)c(C#N)c2-c2ccc(OC)cc2)cc1	4.3*	26*	1.8*	1	.	-0.63
Cn1c(SCC(=O)N(C2CCCCC2)C2CCCCC2)nnc1-c1cccs1	81	75	20*	1.3	-14	-0.61
O=C(CN(c1ccccc1)S(=O)(=O)c1ccc(F)cc1)N1CCCCCC1	105	97	99	1.2	-5	0.1
CCOc1cccc(C(=O)Nc2ccc(N(CC)CC)cc2)c1	60	91	20*	1.2	16	-0.8
CCOC(=O)Cn1nnnc1C(CC)N(Cc1ccccc1)Cc1cc2cc(C)ccc2[nH]c1=O (centres undefined)	86	94	79	1.2	.	-1.9
Nn1c(-c2ccccc2Cl)nnc1-c1ccccc1Cl	43	91	96	2*	.	-0.45
O=C(N/N=C/c1ccc2c(c1)OCO2)C1COc2ccccc2O1 (centres undefined)	.	.	.	.	.	0.4
CCOc1ccc(NC(=O)CSc2nc(C)c3c(c2C#N)CCCC3)cc1	81	100	95	1.1	.	-1.4
CCc1ccccc1N1C(=O)c2cccc3c(N4CCOCC4)c([N+](=O)[O-])cc(c23)C1=O	.	.	.	.	.	-3*
O=C(Nc1ccc(N2CCOCC2)c(Cl)c1)c1ccc(Br)o1	81	107	20*	1.3	-1	-1.1
Cc1ccc(Nc2nc(-c3c(C)nc4ccccn34)cs2)cc1	.	.	.	.	.	-2.6
C=CCn1c(SCC(=O)N2CCc3ccccc3C2)nc2ccccc2c1=O	.	.	.	.	.	0.2
COc1ccc(/C=N/n2cnc3c([nH]c4ccc(Br)cc43)c2=O)cc1CN1CCOCC1	23*	8.7*	3.7*	1	.	.
Cc1nn(C)c(C)c1NC(=O)CSc1nc(Cc2ccccc2)nc2c1cnn2-c1ccccc1	87	87	5.3*	1	6	0.1
CCOC(=O)C1=C(C)n2c(s/c(=C/c3cccc([N+](=O)[O-])c3)c2=O)=NC1c1ccc(O)c(OC)c1 (centres undefined)	7.4*	17*	3.2*	0.8	.	0.31
c1ccc(Cn2c(-c3cncs3)nc3ccccc32)cc1	111	95	93	1.6	.	-0.09
COc1ccc(-c2noc(CCC(=O)NCc3cccnc3)n2)cc1	90	90	96	1.1	-1	-0.33
O=C(O)C1CCCN1S(=O)(=O)c1ccc2ccccc2c1 (centres undefined)	88	103	88	1.1	.	0.52
CC(C)c1ccc(C(=O)CSc2n[nH]c(-c3ccncc3)n2)cc1	98	101	31*	1	.	-0.35
Nc1ccc(C(=O)OC2CCOC2=O)cc1[N+](=O)[O-] (centres undefined)	.	.	.	.	.	0.17
Cc1oc2c(cc(NS(=O)(=O)c3ccc4c5c(cccc35)C(=O)N4)c3ccccc32)c1C(=O)OC(C)C	63	90	31*	1.1	.	-2.1
COc1ccccc1N=c1oc2cc(O)ccc2cc1C(=O)NCC1CCCO1 (centres undefined)	81	97	79	1.1	10	-1.3
Cc1ccc(C2C(C#N)=C(N)Oc3cc4c(cc32)OCO4)cc1 (centres undefined)	74	76	15*	1.1	1	-0.52
N#C/C(=C1/CCCCCN1)c1nnc2n1CCCCC2	94	104	80	1.1	5	0.58
SMILES	HUVEC prolif 384	Lung fibro prol	H69AR inhibit	MT1-MMP txn act	Jurkat tox 60K	Pyk2 oligo antag
COC(=O)Nc1ccc(S(=O)(=O)N2CCCCCC2)cc1	80	90	75	1.2	1	-2
Cc1ccn2c(-c3csc(NCc4ccccc4)n3)c(C)nc2c1	63	85	22*	1.1	.	1.4
O=C(Nc1nc(-c2ccccn2)cs1)c1ccc(S(=O)(=O)N2CCCCC2)cc1	33	48*	42	0.8	54*	.
O=C(Nc1ccccc1)c1ccc2nc(-c3ccco3)c(-c3ccco3)nc2c1	67	101	49	0.9	10	-0.63
CN(C)c1cccc(C(=O)Nc2ccc(N3CCOCC3)cc2)c1	.	.	.	.	.	-0.55
Oc1ccc2ccccc2c1C=Nc1ccccc1-c1nc2ccccc2[nH]1	.	.	.	.	.	-1.6
CSc1ncc(Cl)c(C(=O)NCc2ccc3c(c2)OCO3)n1	85	92	95	1.1	-2	1.8
O=C(NC1C=CS(=O)(=O)C1)c1sc2ccccc2c1Cl (centres undefined)	73	76	1.7*	1.1	22	-0.16
O=C(/C=C/Sc1ccccc1)c1ccccc1	45	8.3*	2.2*	0.6	.	-1.1
CCOC(=O)Nc1c(C(=O)OC)[nH]c2cc(OC)ccc12	72	88	18*	1.2	43*	0.34
Cc1ccc(OCC(O)Cn2c(=N)n(Cc3ccccc3)c3ccccc32)cc1 (centres undefined)	6.5*	1.9*	88	1.2	.	0.33
CCOc1cc(C2c3c(oc4cc(C)c(Cl)cc4c3=O)C(=O)N2Cc2ccco2)ccc1O (centres undefined)	41	53	3.1*	0.9	-4	0.3
CCn1cc([N+](=O)[O-])c(C(=O)N2N=C(c3ccc4ccccc4c3)CC2c2cc(Br)ccc2O)n1 (centres undefined)	10*	88	14*	1.2	.	-0.7
CCc1nnc(NC(=O)CSc2nccn2-c2cc(C)cc(C)c2)s1	78	99	22*	1.1	19	.
CSc1ccc(CNc2ccc(C)cc2)cc1	.	.	.	.	.	-0.04
CCN(CC)C(=O)CSc1nc(N)c2c3c(sc2n1)CC(C)CC3 (centres undefined)	89	97	37*	1.5	.	-1
O=C(Nc1ccn(Cc2ccccc2F)n1)c1ccc(COc2cc(Cl)ccc2Cl)o1	.	.	.	.	.	-0.56
O=c1c2ccc(-c3nnc4n3-c3ccccc3SC4)cc2nc2n1CCCCC2	.	.	.	1.1	3	.
Cc1cc(C(F)(F)F)nn1CC(=O)N(C)C1CCCCC1	98	94	90	1.2	.	-0.83
O=C1CC(c2ccsc2)c2cc3c(cc2N1)OCCO3 (centres undefined)	92	92	27*	1	4	.
C=CCNc1nc(NCc2ccccc2)c(C#N)c2c1CN(C)CC2	11*	58	29*	1.6	.	0.69
N#Cc1c(NC(=O)CSc2ncccn2)oc(-c2ccccc2)c1-c1ccccc1	83	93	106	1.1	.	0.83
CCOC(=O)N1CCN(C(=O)CSCC(=O)Nc2nc(-c3ccc(-c4ccccc4)cc3)cs2)CC1	55	82	0.7*	.	.	.
CCCC[n+]1ccn(C2=C([O-])c3ccccc3C(=O)/C2=N\S(=O)(=O)c2ccccc2)c1	5.1*	50	8.6*	0.8	.	-0.23
O=C(Nc1nc2ccc(S(=O)(=O)N3CCCC3)cc2s1)c1cccs1	59	89	36*	1.3	5	-2
Cc1ccc(C(C#N)c2ccc3c(C(F)(F)F)cc(C(F)(F)F)nc3n2)cc1 (centres undefined)	62	75	24*	1	.	-2
